Test results reported in ChEMBL document CHEMBL1131125, “Effect of polyamine analogues on hypusine content in JURKAT T-cells” (J Med Chem, 1998).
pIC50, pKi: −log10 of the molar value.

Tests used:
Jurkat [1] = assay: competitive inhibition of [3H]SPD transport in JURKAT cells; type: functional, cell-based, Homo sapiens
How it was run: (§1)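 [3H]spermidine uptake rate into JURKAT cells was measured at six spermidine concentrations, without analogue and with analogue at 50, 25 and 10 μM. Lineweaver–Burk plots were used to assign the competitive mode and derive Ki. Values are means of two or three experiments.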

Jurkat [2] = assay: effect of compound on polyamine biosynthetic enzymes in JURKAT cells using ODC assay; type: functional, Homo sapiens
L1210 [3] = assay: % of putrescine (PUT) in L1210 cells after 48 hr at 100 uM concentration; type: functional, cell-based; details: Mus musculus
Jurkat [4] = assay: Inhibitory activity against growth of JURKAT cells after 144h.; type: functional, cell-based; details: Homo sapiens
How it was run: (§2)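 JURKAT cells were grown in RPMI-1640 with 10% fetal calf serum, 2 mM L-glutamine and 1 mM aminoguanidine. Cells were counted electronically. IC50 is the concentration giving 50% of untreated growth, mean of at least two experiments.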

L1210 [5] = assay: Activity of compound measured against L1210 cells; type: functional, cell-based, Mus musculus
Jurkat [6] = assay: effect of compound on polyamine biosynthetic enzymes in JURKAT cells using AdoMetDC assay; type: functional, Homo sapiens
Jurkat [7] = assay: % of spermine (SPM) in JURKAT cells after 144 hr at 5 uM concentration; type: functional, cell-based; details: Homo sapiens
How it was run: (§3)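 Log-phase JURKAT cells were treated with analogue for 144 h, at 2 μM for tetraamines or 5 μM for triamines. After two ice-cold RPMI-1640 washes, pellets were extracted with 1.2 N HClO4. Results are percent of untreated control, mean ± SD of 2–5 determinations run in triplicate.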

Jurkat [8] = assay: % of spermidine (SPD) in JURKAT cells after 144 hr at 5 uM concentration; type: functional, cell-based; details: Homo sapiens; how it was run: as §3
L1210 [9] = assay: % of spermine (SPM) in L1210 cells after 48 hr at 100 uM concentration; type: functional, cell-based; details: Mus musculus
L1210 [10] = assay: Effect of compound on polyamine biosynthetic enzymes in L1210 cells using ODC assay; type: functional, Mus musculus
Jurkat [11] = assay: % of hypusine (Hpu) in JURKAT cells after 144 hr at 5 uM concentration; type: functional, cell-based; details: Homo sapiens
How it was run: (§4)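 JURKAT cells in log-phase growth were exposed to analogue for 144 h, at 2 μM for the tetraamines or 5 μM for the triamines. Cells were washed twice with ice-cold RPMI-1640 and extracted with 1.2 N HClO4. Values are percent of untreated control, mean ± SD of 2–5 determinations, each in triplicate.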

L1210 [12] = assay: % of spermidine (SPD) in L1210 cells after 48 hr at 100 uM concentration; type: functional, cell-based; details: Mus musculus
Jurkat [13] = assay: % of putrescine (PUT) in JURKAT cells after 144 hr at 5 uM concentration; type: functional, cell-based; details: Homo sapiens; how it was run: as §3
L1210 [14] = assay: Effect of compound on polyamine biosynthetic enzymes in L1210 cells using AdoMetDC assay; type: functional, Mus musculus
L1210 [15] = assay: effect of compound on polyamine biosynthetic enzymes in L1210 cells using ODC assay; type: functional, Mus musculus
L1210 [16] = assay: effect of compound on polyamine biosynthetic enzymes in L1210 cells using AdoMetDC assay; type: functional, Mus musculus
Jurkat [17] = assay: inhibitory activity against growth of JURKAT cells after 144h.; type: functional, cell-based; details: Homo sapiens; how it was run: as §2
Jurkat [18] = assay: competitive inhibition of [3H]SPD transport by JURKAT cells; type: functional, cell-based, Homo sapiens; how it was run: as §1
L1210 (mouse) [19] = assay: % of hypusine (Hpu) in control cells after 72 hr at 2 uM concentration
Jurkat [20] = assay: % of putrescine (PUT) in JURKAT cells after 144 h at 2 uM concentration; type: functional, cell-based; details: Homo sapiens; how it was run: as §3
Jurkat [21] = assay: % of spermine (SPM) in JURKAT cells after 144 hr at 2 uM concentration; type: functional, cell-based; details: Homo sapiens; how it was run: as §3
L1210 (mouse) [22] = assay: % of spermine (SPM) in control cells after 72 hr at 2 uM concentration
L1210 (mouse) [23] = assay: % of putrescine (PUT) in control cells after 72 hr at 2 uM concentration
L1210 [24] = assay: % of spermidine (SPD) in L1210 cells after 48 hr at 10 uM concentration; type: functional, cell-based; details: Mus musculus
L1210 (mouse) [25] = assay: % of spermidine (SPD) in control cells after 72 hr at 2 uM concentration
L1210 [26] = assay: % of spermine (SPM) in L1210 cells after 48 hr at 10 uM concentration; type: functional, cell-based; details: Mus musculus
Jurkat [27] = assay: % of spermidine (SPD) in JURKAT cells after 144 hr at 2 uM concentration; type: functional, cell-based; details: Homo sapiens; how it was run: as §3
L1210 [28] = assay: % of putrescine (PUT) in L1210 cells after 48 hr at 10 uM concentration; type: functional, cell-based; details: Mus musculus
Jurkat [29] = assay: % of hypusine (Hpu) in JURKAT cells after 144 hr at 2 uM concentration; type: functional, cell-based; details: Homo sapiens; how it was run: as §4
Jurkat [30] = assay: Competitive inhibition of [3H]SPD (spermidine) transport in JURKAT cells; type: functional, cell-based, Homo sapiens; how it was run: as §1

| Compound | ODC activity (% of control) (Jurkat [2]) [%] | Level (L1210 [3]) [%] | pIC50 (Jurkat [4]) | pKi (L1210 [5]) | AdoMetDC activity (% of control) (Jurkat [6]) [%] | Level (Jurkat [7]) [%] | Level (Jurkat [8]) [%] | Level (L1210 [9]) [%] | Control (L1210 [10]) [%] | Level (Jurkat [11]) [%] | Level (L1210 [12]) [%] | Level (Jurkat [13]) [%] | Control (L1210 [15]) [%] | Control (L1210 [16]) [%] | pIC50 (Jurkat [17]) | pKi (Jurkat [18]) | Level (Jurkat [20]) [%] | Level (Jurkat [21]) [%] | Level (L1210 [24]) [%] | Level (L1210 [26]) [%] | also measured |
| --- | --- | --- | --- | --- | --- | --- | --- | --- | --- | --- | --- | --- | --- | --- | --- | --- | --- | --- | --- | --- | --- |
| NCCCCCNCCCCN | 34.7 | 0 | 4.15 | 5.85 | 79.3 | 25.2 | 0 | 53 | 19 | 80.2 | 0 | 0 |  |  |  |  |  |  |  |  | pKi (Jurkat [1]): 5.55; Control (L1210 [14]): 57% |
| NCCCCCNCCCCCN | 53.3 | 0 |  | 4.85 | 84.9 | 38.8 | 1.1 | 33 |  | 86.4 | 0 | 0 | 16 | 88 | 5.92 | 4.86 |  |  |  |  |  |
| CCNCCCNCCCNCCCNCC [BIS(ETHYL)NORSPERMINE] | 16.9 |  |  |  | 51.4 |  |  |  |  |  |  |  | 10 | 42 | 6.19 | 4.84 | 0 | 5.5 | 14 | 31 | Level (L1210 (mouse) [19]): 56.8%; Level (L1210 (mouse) [22]): 13.4%; Level (L1210 (mouse) [23]): 0%; Level (L1210 (mouse) [25]): 3.8%; Level (Jurkat [27]): 9.2%; Level (L1210 [28]): 30%; Level (Jurkat [29]): 58.9% |
| CCNCCCCNCCCCNCCCCNCC [DIETHYLHOMOSPERMINE] | 29.8 |  | 6.70 | 5.70 | 61.6 |  |  |  | 7 |  |  |  |  | 41 |  |  | 0 | 13.4 | 0 | 61 | pKi (Jurkat [30]): 5.06; Level (Jurkat [27]): 0%; Level (L1210 [28]): 0%; Level (Jurkat [29]): 73.2% |
